According to ChEMBL document CHEMBL1135530, “Selective alpha4beta7 integrin antagonists and their potential as antiinflammatory agents” (J Med Chem, 2002):
Peptide text beside a SMILES is read from it.

Legend:
Integrin alpha-4/beta-1 = Integrin alpha-4/beta-1 (Homo sapiens, UniProt P05556+P13612); assay: Inhibitory concentration affording 50% inhibition of alpha4-beta1 integrin binding to VCAM-1, using ELISA assay.; assay type: protein-complex assay
Procedure, shortened: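 α4β1 extracted from Ramos cell membranes (lectin chromatography, gel filtration in 1% octylglucoside), with 1 mM MnCl2 throughout. Wells coated with 4 µg/mL recombinant soluble human VCAM-1 (5 N-terminal Ig domains, from CHO cells) and blocked with 1% BSA. Inhibitor and receptor 2 h at 37 °C in Tris pH 7.4. Bound receptor detected with anti-β1 mAb 2D4.6, then HRP anti-mouse and TMB at 450 nm. IC50 at half-maximal absorbance.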

Integrin alpha-4/beta-7 = target: T1, Integrin alpha-4/beta-7 (Homo sapiens, UniProt P13612+P26010); assay: Ability to block the alpha4-beta7 integrin-MAdCAM-1 binding interaction using a protein ELISA format; assay type: protein-complex assay
T1 sequence (P13612 whole entry): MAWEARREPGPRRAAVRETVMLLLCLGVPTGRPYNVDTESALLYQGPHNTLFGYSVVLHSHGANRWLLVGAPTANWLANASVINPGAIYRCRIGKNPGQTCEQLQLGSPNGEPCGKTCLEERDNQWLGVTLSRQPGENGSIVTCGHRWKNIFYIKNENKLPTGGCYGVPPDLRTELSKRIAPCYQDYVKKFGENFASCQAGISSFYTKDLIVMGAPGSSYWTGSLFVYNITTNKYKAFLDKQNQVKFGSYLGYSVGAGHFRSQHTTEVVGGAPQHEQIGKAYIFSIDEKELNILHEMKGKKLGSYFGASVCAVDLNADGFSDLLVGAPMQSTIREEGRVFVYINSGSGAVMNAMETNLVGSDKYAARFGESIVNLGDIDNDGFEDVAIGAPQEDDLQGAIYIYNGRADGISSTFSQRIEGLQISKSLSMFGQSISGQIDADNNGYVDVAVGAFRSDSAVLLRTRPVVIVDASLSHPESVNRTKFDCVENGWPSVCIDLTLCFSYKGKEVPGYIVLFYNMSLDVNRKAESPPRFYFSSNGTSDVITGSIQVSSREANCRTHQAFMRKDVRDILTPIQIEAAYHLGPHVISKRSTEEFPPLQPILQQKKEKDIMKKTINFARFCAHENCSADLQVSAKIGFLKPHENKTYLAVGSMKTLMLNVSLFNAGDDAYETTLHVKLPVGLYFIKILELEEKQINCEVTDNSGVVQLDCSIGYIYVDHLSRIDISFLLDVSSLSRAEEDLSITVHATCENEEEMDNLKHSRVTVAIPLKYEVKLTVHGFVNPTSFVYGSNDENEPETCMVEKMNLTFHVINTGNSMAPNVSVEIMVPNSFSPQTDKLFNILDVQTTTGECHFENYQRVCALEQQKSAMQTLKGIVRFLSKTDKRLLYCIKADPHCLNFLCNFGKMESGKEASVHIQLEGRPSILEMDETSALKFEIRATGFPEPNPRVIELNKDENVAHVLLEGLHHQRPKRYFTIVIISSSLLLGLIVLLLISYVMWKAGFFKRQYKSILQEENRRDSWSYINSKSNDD
T1 sequence (P26010 whole entry): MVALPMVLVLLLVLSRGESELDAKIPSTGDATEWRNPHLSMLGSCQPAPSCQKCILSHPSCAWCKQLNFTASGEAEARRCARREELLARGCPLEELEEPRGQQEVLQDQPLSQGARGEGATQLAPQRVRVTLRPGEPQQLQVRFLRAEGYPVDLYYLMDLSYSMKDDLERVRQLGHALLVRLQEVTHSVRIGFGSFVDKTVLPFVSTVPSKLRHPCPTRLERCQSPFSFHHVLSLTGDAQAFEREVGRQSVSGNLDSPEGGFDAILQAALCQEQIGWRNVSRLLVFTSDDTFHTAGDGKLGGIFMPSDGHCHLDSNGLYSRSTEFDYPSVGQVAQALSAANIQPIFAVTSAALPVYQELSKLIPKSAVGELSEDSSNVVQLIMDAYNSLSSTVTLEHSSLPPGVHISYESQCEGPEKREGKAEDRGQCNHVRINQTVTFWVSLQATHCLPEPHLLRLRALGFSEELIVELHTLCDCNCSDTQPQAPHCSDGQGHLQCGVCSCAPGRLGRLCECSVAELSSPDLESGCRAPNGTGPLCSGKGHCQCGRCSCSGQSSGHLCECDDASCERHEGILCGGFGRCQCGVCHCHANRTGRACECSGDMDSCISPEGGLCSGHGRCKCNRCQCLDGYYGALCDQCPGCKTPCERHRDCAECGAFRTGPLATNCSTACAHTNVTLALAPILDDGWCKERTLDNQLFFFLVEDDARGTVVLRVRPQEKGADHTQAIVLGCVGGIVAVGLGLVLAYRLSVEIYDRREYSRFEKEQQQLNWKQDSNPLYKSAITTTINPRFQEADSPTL
Procedure, shortened: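 Plates coated overnight at 4 °C with anti-human α4 antibody 9F10 (2 µg/mL), blocked in Tris pH 7.5 buffer with 1 mM MnCl2, Tween-20 and 0.5% BSA, then loaded with α4β7 purified from transfected JY cells (2 µg/mL). Compounds (1 nM–200 µM final, triplicate) plus MAdCAM-1-Ig-HRP (1 µg/mL), 2 h room temperature. TMB read at 450 nm; IC50 at half-maximal absorbance.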

Chain of Integrin alpha-4/beta-1 (P05556 whole entry, one chain of several, the tested form may be a part): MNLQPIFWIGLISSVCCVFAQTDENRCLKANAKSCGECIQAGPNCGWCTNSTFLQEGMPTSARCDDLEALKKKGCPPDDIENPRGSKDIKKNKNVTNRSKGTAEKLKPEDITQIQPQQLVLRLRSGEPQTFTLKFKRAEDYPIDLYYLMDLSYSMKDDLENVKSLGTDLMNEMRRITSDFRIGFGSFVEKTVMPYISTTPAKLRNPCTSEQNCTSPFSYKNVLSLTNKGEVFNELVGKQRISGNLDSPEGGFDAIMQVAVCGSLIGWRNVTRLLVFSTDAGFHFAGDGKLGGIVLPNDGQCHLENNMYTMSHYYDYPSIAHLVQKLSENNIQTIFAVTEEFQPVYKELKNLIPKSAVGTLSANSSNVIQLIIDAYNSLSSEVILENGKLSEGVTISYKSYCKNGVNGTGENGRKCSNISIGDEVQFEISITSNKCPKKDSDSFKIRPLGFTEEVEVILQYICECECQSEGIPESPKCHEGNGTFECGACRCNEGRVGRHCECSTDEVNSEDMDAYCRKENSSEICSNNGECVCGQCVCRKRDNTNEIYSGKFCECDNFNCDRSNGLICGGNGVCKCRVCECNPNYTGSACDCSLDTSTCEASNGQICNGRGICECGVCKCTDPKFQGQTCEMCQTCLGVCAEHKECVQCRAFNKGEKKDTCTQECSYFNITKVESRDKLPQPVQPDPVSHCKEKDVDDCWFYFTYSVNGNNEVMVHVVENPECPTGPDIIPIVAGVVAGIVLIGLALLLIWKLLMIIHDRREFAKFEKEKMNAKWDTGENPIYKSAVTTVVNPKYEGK

IC50 (Integrin alpha-4/beta-1) [µM] | IC50 (Integrin alpha-4/beta-7) [nM] | SMILES
3.2 | 2200 | CSCC[C@@H]1NC(=O)[C@H](CCCN=C(N)N)NC(=O)[C@@H](N)CSSC[C@@H](C(N)=O)NC(=O)[C@H](CC(C)C)NC(=O)[C@H]([C@@H](C)O)NC(=O)[C@H](CC(=O)O)NC1=O
2.2 | 40000 | CC(C)C[C@@H]1NC(=O)[C@H]([C@@H](C)O)NC(=O)[C@H](CC(N)=O)NC(=O)[C@H](CO)NC(=O)[C@H](CCCNC(=N)N)NC(=O)[C@@H](N)CSSC[C@@H](C(=O)O)NC1=O
13 | 840 | CC(C)C[C@@H]1NC(=O)[C@H](C(C)C)NC(=O)[C@H](CC(=O)O)NC(=O)[C@H](CO)NC(=O)[C@H](CCCN=C(N)N)NC(=O)[C@@H](N)CSSC[C@@H](C(N)=O)NC1=O
> 100 | > 100000 | CC(C)C[C@H]1NC(=O)[C@H]([C@H](C)O)NC(=O)[C@H](CC(=O)O)NC(=O)[C@H](CO)NC(=O)[C@@H](CCCN=C(N)N)NC(=O)[C@H](N)CSSC[C@H](C(N)=O)NC1=O
4.2 | 120 | CC(C)C[C@@H]1NC(=O)[C@H]([C@@H](C)O)NC(=O)[C@H](CC(=O)O)NC(=O)[C@H](CO)NC(=O)[C@H](CCCNC(=N)N)NC(=O)[C@@H](N)CSSC[C@@H](C(N)=O)NC1=O
7.4 | 2100 | CC(C)C[C@@H]1NC(=O)[C@H]([C@@H](C)O)NC(=O)[C@H](CC(=O)O)NC(=O)[C@H]([C@@H](C)O)NC(=O)[C@H](CCCN=C(N)N)NC(=O)[C@@H](N)CSSC[C@@H](C(N)=O)NC1=O
0.8 | 1900 | CC(C)C[C@@H]1NC(=O)[C@H](CCCN=C(N)N)NC(=O)[C@@H](N)CSSC[C@@H](C(N)=O)NC(=O)[C@H](CC(C)C)NC(=O)[C@H]([C@@H](C)O)NC(=O)[C@H](CC(=O)O)NC1=O
88 | 175000 | CC(C)C[C@@H]1NC(=O)[C@H]([C@@H](C)O)NC(=O)[C@H](CC(N)=O)NC(=O)[C@H](CO)NC(=O)[C@H](CCCNC(=N)N)NC(=O)[C@@H](N)CSSC[C@@H](C(N)=O)NC1=O
3 | 30000 | CC(C)C[C@@H]1NC(=O)[C@H]([C@@H](C)O)NC(=O)[C@H](CCC(=O)O)NC(=O)[C@H](CO)NC(=O)[C@H](CCCN=C(N)N)NC(=O)[C@@H](N)CSSC[C@@H](C(N)=O)NC1=O
59 | 4500 | CC(C)[C@@H]1NC(=O)[C@H]([C@@H](C)O)NC(=O)[C@H](CC(=O)O)NC(=O)[C@H](CO)NC(=O)[C@H](CCCNC(=N)N)NC(=O)[C@@H](N)CSSC[C@@H](C(N)=O)NC1=O
0.4 | 130 | CC(C)C[C@@H]1NC(=O)[C@H]([C@@H](C)O)NC(=O)[C@H](CC(=O)O)NC(=O)[C@H](CO)NC(=O)[C@H](CCCNC(=N)N)NC(=O)[C@@H](N)CSSC[C@@H](C(=O)O)NC1=O
> 100 | 11000 | C[C@@H](O)[C@@H]1NC(=O)[C@H](CC(=O)O)NC(=O)[C@H](CO)NC(=O)[C@H](CCCN=C(N)N)NC(=O)[C@@H](N)CSSC[C@@H](C(N)=O)NC(=O)CNC1=O

Second part, the compound before the results:

SMILES | IC50 (Integrin alpha-4/beta-1) [µM] | IC50 (Integrin alpha-4/beta-7) [nM]
CC(C)C[C@@H]1NC(=O)[C@H](CO)NC(=O)[C@H](CC(=O)O)NC(=O)[C@H](CO)NC(=O)[C@H](CCCNC(=N)N)NC(=O)[C@@H](N)CSSC[C@@H](C(N)=O)NC1=O | 14 | 290
CC(C)C[C@@H]1NC(=O)[C@H]([C@@H](C)O)NC(=O)[C@H](CC(=O)O)NC(=O)[C@H](CO)NC(=O)[C@H](Cc2cnc[nH]2)NC(=O)[C@@H](N)CSSC[C@@H](C(N)=O)NC1=O | 1.1 | 390
CC(C)C[C@@H]1NC(=O)[C@H]([C@@H](C)O)NC(=O)[C@H](CC(=O)O)NC(=O)[C@H](CO)NC(=O)[C@H](Cc2c[nH]c3ccccc23)NC(=O)[C@@H](N)CSSC[C@@H](C(N)=O)NC1=O | 0.16 | 430
CC(C)C[C@@H]1NC(=O)[C@H]([C@@H](C)O)NC(=O)[C@H](CC(=O)O)NC(=O)[C@H](CO)NC(=O)[C@H](Cc2ccc(O)cc2)NC(=O)[C@@H](N)CSSC[C@@H](C(N)=O)NC1=O | 0.009 | 130
CSCC[C@H](N)C(=O)N[C@@H](CC(=O)O)C(=O)N[C@H]1CSSC[C@@H](C(=O)NCC(=O)N[C@@H](CCC(=O)O)C(N)=O)NC(=O)[C@H](CC(C)C)NC(=O)[C@H]([C@@H](C)O)NC(=O)[C@H](CC(=O)O)NC(=O)[C@H](CO)NC(=O)[C@H](CCCNC(=N)N)NC1=O (HELM PEPTIDE1{M.D.C.R.S.D.T.L.C.G.E.[am]}$PEPTIDE1,PEPTIDE1,3:R3-9:R3$$$V2.0) | 4.2 | 190
CSCC[C@H](N)C(=O)N[C@@H](CC(=O)O)C(=O)N[C@H]1CSSC[C@@H](C(=O)NCC(N)=O)NC(=O)[C@H](CC(C)C)NC(=O)[C@H]([C@@H](C)O)NC(=O)[C@H](CC(=O)O)NC(=O)[C@H](CO)NC(=O)[C@H](CCCN=C(N)N)NC1=O (HELM PEPTIDE1{M.D.C.R.S.D.T.L.C.G.[am]}$PEPTIDE1,PEPTIDE1,3:R3-9:R3$$$V2.0) | 8.8 | 340
CC(C)C[C@@H]1NC(=O)[C@H]([C@@H](C)O)NC(=O)[C@H](CC(=O)O)NC(=O)[C@H](CO)NC(=O)[C@H](Cc2ccccc2)NC(=O)[C@@H](N)CSSC[C@@H](C(N)=O)NC1=O | 0.05 | 550
CC(C)C[C@@H]1NC(=O)[C@H]([C@@H](C)O)NC(=O)[C@H](CCC(N)=O)NC(=O)[C@H](CO)NC(=O)[C@H](CCCNC(=N)N)NC(=O)[C@@H](N)CSSC[C@@H](C(N)=O)NC1=O (HELM PEPTIDE1{C.R.S.Q.T.L.C.[am]}$PEPTIDE1,PEPTIDE1,1:R3-7:R3$$$V2.0) | > 100 | > 100000
CSCC[C@H](NC(=O)[C@H](CC(C)C)NC(=O)[C@H](Cc1c[nH]c2ccccc12)NC(=O)[C@H](CCCN=C(N)N)NC(=O)[C@H](CCC(=O)O)NC(=O)[C@H](Cc1c[nH]c2ccccc12)NC(C)=O)C(=O)N[C@@H](CC(=O)O)C(=O)N[C@H]1CSSC[C@@H](C(=O)NCC(=O)N[C@@H](CCC(=O)O)C(=O)N[C@@H](CO)C(=O)N[C@@H](Cc2c[nH]cn2)C(=O)N[C@@H](CCC(N)=O)C(=O)N[C@@H](CCC(=O)O)C(N)=O)NC(=O)[C@H](CC(C)C)NC(=O)[C@H]([C@@H](C)O)NC(=O)[C@H](CC(=O)O)NC(=O)[C@H](CO)NC(=O)[C@H](CCCN=C(N)N)NC1=O (HELM PEPTIDE1{[ac].W.E.R.W.L.M.D.C.R.S.D.T.L.C.G.E.S.H.Q.E.[am]}$PEPTIDE1,PEPTIDE1,9:R3-15:R3$$$V2.0) | 12.1 | 1300
CC(C)C[C@@H]1NC(=O)[C@H]([C@@H](C)O)NC(=O)[C@H](CC(=O)O)NC(=O)[C@H](CO)NC(=O)[C@H](CCCNC(=N)N)NC(=O)[C@@H](N)CSSC[C@@H](C(=O)NCC(N)=O)NC1=O (HELM PEPTIDE1{C.R.S.D.T.L.C.G.[am]}$PEPTIDE1,PEPTIDE1,1:R3-7:R3$$$V2.0) | 3.8 | 110
